Shown is part of a subset that was picked to be rich in hits.
HSF1 inh – HSF1 inhibition; activity change, negative = inhibition, % at 7.5 µM (by protocol); 300,000 tested, 0.77% active; AID 2098; NIH3T3-HGL HSE-luciferase, MG132-induced, luminescence 8 h; stronger effect = lower value;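 active = more than half of replicate wells show activity change below -50%, luminescence cut by over half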;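 note: luciferase reports HSF-1 transcriptional activity via heat shock element; 0% = median of DMSO wells and -100% = zero luminescence signal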
Hsp70 activator – Hsp70 transcriptional activation, primary screen | HeLa Hsp70 promoter luciferase reporter, luminescence; scaled: vehicle 0, proteasome-inhibitor control 100% | activation, % at 10 µM | 200,000 tested, 0.04% active | AID 1203;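 active = activation above the mean across all tested compounds plus 3 SD, cutoff set per campaign, cut at about 5.5% in these data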;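 note: 100% = MG132 at 30 µM as the positive control and 0% = DMSO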
Lmaj promast – Leishmania major promastigote growth inhibition. Leishmania major promastigotes, resazurin fluorescence viability. inhibition, % at 10 µM. 200,000 tested, 9% active. AID 1063; in the data active = inhibition above about 50%;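 note: promastigotes grown with compound for 44 hours at 28 °C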
T cruzi inh – blocks replication of Trypanosoma cruzi | inhibition, % (no concentration beside the values) | AID 1885 | T. cruzi beta-gal in NIH3T3, luminescence, 90 h | 300,000 tested, 1.4% active;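 active = mean inhibition across valid replicates above about 55%, limit read from the data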;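 note: signal also drops with host cell toxicity which is not excluded here; 0% = plate median of DMSO wells and 100% = zero luminescence signal; higher percent means less beta-gal luminescence so fewer parasites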
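System: mouse NIH/3T3 fibroblasts infected with β-gal-expressing T. cruzi Tulahuen C4 / Input: NIH/3T3 cells, 5,000 per well / Buffer or medium: Low-serum DMEM with 2% FBS / Probe or stimulus: 5000 reporter trypomastigotes per well / Schedule: ≥90 h infection period, 3 h prior cell attachment / Measured by: GalScreen luminescence, 60 min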
HSF-1 act – increases HSF-1 driven luciferase reporter signal; NIH3T3-HGL HSF-1 luciferase reporter, MG132, 8 h; 100% = twice DMSO control signal; activation, % at 9 µM; 300,000 tested, 1.7% active;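 active = mean replicate activation of at least 50% with a set share of replicates each reaching 50%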;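 note: 0% = median of the neutral control wells and 100% = twice that signal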
* hit, by the source's call; / = not tested or not shown.

SMILES	HSF1 inh	Hsp70 activator	Lmaj promast	T cruzi inh	HSF-1 act
COc1ccc(-c2c([C@H]3[C@H]4C=CC[C@@H](C)[C@@H]4C(=O)N3Cc3ccccc3)ccc3ccccc23)cc1OC	-24	/	/	40	-16
c1cncc(-c2nc(NCC3COc4ccccc4O3)c3ccccc3n2)c1 (centres undefined)	-1	0	77*	49	18
N#C/C(=C\c1ccncc1)c1nc2ccccc2o1	5	/	/	-3	18
Cc1ccc(-n2c3nc(=O)[nH]c(=O)c-3cc3cc([N+](=O)[O-])ccc32)cc1C	-2	0	94*	6	25
Cc1oc(-c2ccccc2Cl)nc1CN1CCCCC1c1cccnc1 (centres undefined)	3	0	26	59*	-8
CCC1(c2ccc(Cl)cc2)NC(=S)N(c2ccccc2)N1 (centres undefined)	56	0	-6	9	70*
COc1ccccc1CN(Cc1cc2cc(C)ccc2[nH]c1=O)Cc1nnnn1CC1CCCO1 (centres undefined)	-4	0	30	4	11
Nc1nc2n(n1)C(c1ccccc1)CC(c1ccc(F)cc1)N2 (centres undefined)	-7	0	-5	3	-5
c1ccc(C2CCCN(Cc3nc(CC4CC4)no3)CC2)cc1 (centres undefined)	9	0	-6	17	10
Cn1c(C2=C(O)CN(c3ccccc3)C2=N)nc2ccccc21	0	0	2	-1	-5
Cc1ccc(C(=O)NNC(=S)NC(=O)c2ccccc2)cc1	0	/	/	30	-2
Cc1ccc(CSC(Nc2ccc(F)cc2)=C(C#N)C#N)cc1	10	0	58*	-27	16
CC(Oc1ccc(Cl)cc1)c1ccc(C#N)c(=O)[nH]1 (centres undefined)	-3	0	-7	-2	23
Cc1nc(C(=O)NC(C)C)nn1-c1cc(Cl)cc(Cl)c1	-3	0	4	-18	-1
CNC(=O)CSc1nnc(C2CC2)n1-c1ccccc1	-7	0	-2	-20	-24
CC(C)CC(c1nnnn1C1CCCCC1)N1CCN(c2ncccn2)CC1 (centres undefined)	3	0	63*	11	-4
COC(=O)N/N=C/c1ccc(OC(=O)c2ccco2)c(OC)c1	1	/	/	19	-6
Cc1cccc(NC(=O)c2ccc([N+](=O)[O-])s2)c1C	17	0	100*	66*	56*
CCn1cc(CN2CCCC(C(=O)c3ccc(-c4ccccc4)c(F)c3)C2)cn1 (centres undefined)	-3	/	/	55*	-9
Cc1cc(Cl)ccc1NC(=S)NCc1ccccc1	-4	0	25	-8	-1
CCOC(=O)c1cc(-c2ccccc2)n(CC(=O)Nc2ccc(OC)cc2)c1C	1	0	51*	4	21
O=C(COc1ncnc2ccccc12)Nc1ccc(Cl)c([N+](=O)[O-])c1	6	0	72*	41	-3
O=C(C[n+]1cc(-c2ccccc2)n2c1CCC2)N1c2ccccc2Sc2ccccc21	-2	0	31	40	15
O=C(Nc1ccc2nsnc2c1)N1CCCCCC1	17	0	-2	-5	26
CCN(CC(=O)Nc1c(F)cccc1F)C(=O)CCC(=O)c1ccc(C)cc1	3	/	/	-12	13
SMILES	HSF1 inh	Hsp70 activator	Lmaj promast	T cruzi inh	HSF-1 act
Cc1cccc(NC(=S)Nc2ccc(N3CCOCC3)cc2)c1C	-2	0	7	51	-14
Cc1cccc(Nc2nc3ccccc3s2)c1C	58	0	28	34	125*
Cc1ccccc1SCC(=O)OCC(=O)NCCNC(=O)COC(=O)CSc1ccccc1C	2	/	/	4	1
O=C(Nc1ccc(Cl)cc1)c1ccc2c(c1)OCO2	33	0	-5	-12	60*
COc1ccc(-c2cn3cc(Cl)ccc3n2)cc1OC	37	0	45	31	64*
CC(C)N=c1scc(-c2cccs2)n1/N=C/c1ccc(O)c(O)c1O	/	0	-2	/	/
OCCC1CN(Cc2cc3c(cc2Cl)OCO3)CCN1C1CCCC1 (centres undefined)	-4	0	42	0	-14
COc1ccc2c(c1OC)C(=O)N1N=C(c3ccc(Br)cc3)CC21 (centres undefined)	-3	0	17	19	11
CCCCN(C)CCNC(=O)c1cc2c(-c3ccccc3F)nn(C)c2s1	-63*	/	/	-8	-72
Cn1cc(C(=O)N/N=C/c2cccc(O)c2)ccc1=O	-8	0	-6	2	-22
COc1cccc(Oc2nnnn2-c2ccccc2)c1	7	1	6	17	-3
COc1cccc(NC(=O)CN2C(=O)CSc3ccc(S(=O)(=O)N4CCCCC4)cc32)c1	-2	/	/	1	-12
CCN(CC)CC#CCC(C)(c1ccccc1)c1ccccc1	4	0	94*	19	4
C#CCOCCOCCOCCNc1nc(N2CCN(C(=O)CCCCCCCCCCNC(=O)Cn3cc(C[C@@H](C)O)nn3)CC2)nc(N2CCN(C(=O)CCCCCCCCCCNC(=O)[C@H](CCCN=C(N)N)n3cc(C[C@@H](C)CC)nn3)CC2)n1	1	/	/	66*	-12
OC(COc1ccc(CNCCc2ccc(C(F)(F)F)cc2)cc1)CN1CCCCC1 (centres undefined)	10	0	100*	59*	10
COc1cccc(CN(C(=O)Cc2c[nH]c3ccccc23)C(C(=O)NC2CCCCC2)c2cccs2)c1 (centres undefined)	5	0	14	55*	9
Cc1ccc(-n2c(=O)c3c4c(sc3n(Cc3cc(=O)n5ccccc5n3)c2=O)CCC4)cc1C	-4	0	74*	13	13
Cc1ccc(NC(=O)Cc2nc(CCl)cs2)cc1	4	0	68*	-14	-6
Cc1c(C(=O)N2CCOCC2)sc2nc(-c3ccccc3)cn12	14	0	-5	-8	41
Cc1ccc(S(=O)(=O)N(CC(=O)N2CCOCC2)c2ccc(C(C)C)cc2)cc1	1	/	/	-9	7
O=S(=O)(c1ccc2ccccc2c1)N1CCN(C2Cc3ccccc3C2)CC1	-14	0	86*	27	2
Cc1ccccc1NS(=O)(=O)c1ccc(C(=O)NCC(c2ccco2)N2CCCCC2)cc1 (centres undefined)	-1	/	/	1	-6
Cc1cc2nc(C)c(Cc3ccccc3)c(=O)n2[nH]1	-17	0	97*	33	-15
Cc1[nH]n2c(=O)cc(C(C)(C)C)nc2c1-c1ccccc1	-42	0	99*	59*	-52
N#CC1=C(N)N(c2ccccc2C#N)C2=C(C(=O)CCC2)C1c1ccsc1 (centres undefined)	10	0	-1	-2	8

From PubChem BioAssay
